Active and inactive are the calls of the source. No cut-off for these calls is given here.
Experiments:
[1] = biological target: T1, Alpha-1B adrenergic receptor (Homo sapiens, UniProt P35368); test: Displacement of [125I]BE-2254 from human adrenergic Alpha-1B receptor expressed in HEK293 cells; format: cell-based
T1 sequence (P35368 whole entry): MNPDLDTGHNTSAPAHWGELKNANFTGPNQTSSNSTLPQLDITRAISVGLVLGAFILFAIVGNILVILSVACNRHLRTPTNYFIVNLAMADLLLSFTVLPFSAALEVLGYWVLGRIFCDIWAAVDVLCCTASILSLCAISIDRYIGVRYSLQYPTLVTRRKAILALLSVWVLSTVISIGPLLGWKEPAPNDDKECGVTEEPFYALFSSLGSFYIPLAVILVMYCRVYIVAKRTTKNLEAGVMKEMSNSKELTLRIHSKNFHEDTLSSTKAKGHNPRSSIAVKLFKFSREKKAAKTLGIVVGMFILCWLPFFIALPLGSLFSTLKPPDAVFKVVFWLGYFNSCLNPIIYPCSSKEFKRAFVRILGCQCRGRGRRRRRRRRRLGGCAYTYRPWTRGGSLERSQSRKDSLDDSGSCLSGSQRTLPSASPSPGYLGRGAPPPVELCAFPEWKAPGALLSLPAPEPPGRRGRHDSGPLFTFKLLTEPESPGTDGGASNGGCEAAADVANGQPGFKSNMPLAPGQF
Procedure, shortened: (§1)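 Membranes came from HEK293 cells stably expressing human α1A-, α1B- or α1D-AR, selected with geneticin. Cells were washed in PBS pH 7.6, homogenized, and spun at 30,000 × g for 10 min. The radioligand was [125I]BE 2254. Affinities are pKi, given as mean ± SE of three experiments run in duplicate.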

[2] = biological target: T2, Alpha-1A adrenergic receptor (Homo sapiens, UniProt P35348); test: Displacement of [125I]BE-2254 from human adrenergic alpha1A receptor expressed in HEK293 cells; format: cell-based; procedure, shortened: as §1
T2 sequence (P35348 whole entry): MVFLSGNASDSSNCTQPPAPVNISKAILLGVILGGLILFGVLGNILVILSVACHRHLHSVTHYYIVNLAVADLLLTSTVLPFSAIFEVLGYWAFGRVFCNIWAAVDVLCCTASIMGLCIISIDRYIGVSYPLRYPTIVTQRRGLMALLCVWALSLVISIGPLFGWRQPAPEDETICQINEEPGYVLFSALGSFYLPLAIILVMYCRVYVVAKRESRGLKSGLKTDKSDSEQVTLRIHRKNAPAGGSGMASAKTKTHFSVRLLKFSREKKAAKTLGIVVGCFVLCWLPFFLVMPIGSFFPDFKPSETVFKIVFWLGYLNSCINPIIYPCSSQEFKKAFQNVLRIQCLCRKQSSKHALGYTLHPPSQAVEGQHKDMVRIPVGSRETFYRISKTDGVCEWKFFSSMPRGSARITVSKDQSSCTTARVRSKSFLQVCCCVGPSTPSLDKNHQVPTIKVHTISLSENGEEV

[3] = biological target: T3, Alpha-1D adrenergic receptor (Homo sapiens, UniProt P25100); test: Displacement of [125I]BE-2254 from human adrenergic Alpha-1D receptor expressed in HEK293 cells; format: cell-based; procedure, shortened: as §1
T3 sequence (P25100 whole entry): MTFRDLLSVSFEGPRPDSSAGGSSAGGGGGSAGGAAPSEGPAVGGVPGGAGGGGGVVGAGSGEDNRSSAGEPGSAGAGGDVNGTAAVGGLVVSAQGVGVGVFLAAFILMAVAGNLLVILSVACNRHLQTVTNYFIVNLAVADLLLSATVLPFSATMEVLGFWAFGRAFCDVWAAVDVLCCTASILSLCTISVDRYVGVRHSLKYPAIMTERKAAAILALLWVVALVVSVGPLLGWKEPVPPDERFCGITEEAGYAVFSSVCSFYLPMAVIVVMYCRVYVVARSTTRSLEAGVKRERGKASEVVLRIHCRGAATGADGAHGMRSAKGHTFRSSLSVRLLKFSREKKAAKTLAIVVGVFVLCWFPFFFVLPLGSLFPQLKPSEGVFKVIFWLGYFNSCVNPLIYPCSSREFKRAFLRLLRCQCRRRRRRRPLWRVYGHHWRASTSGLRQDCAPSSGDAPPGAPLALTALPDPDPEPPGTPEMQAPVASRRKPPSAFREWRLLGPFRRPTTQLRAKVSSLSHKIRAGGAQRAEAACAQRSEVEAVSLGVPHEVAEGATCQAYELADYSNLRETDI

[4] = biological target: T4, Alpha-1B adrenergic receptor (Homo sapiens) (UniProt P35368); test: Antagonist activity at human adrenergic Alpha-1B receptor expressed in HEK293 cells assessed as [3H]inositol phosphate formation at 10 uM by scintillation counting; format: functional, cell-based
T4 sequence (whole entry): T1 sequence (P35368 whole entry)
Procedure, shortened: (§2)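 Stably transfected HEK293 cells expressing human α1A-, α1B- or α1D-AR were labelled with myo-[3H]inositol and moved to Krebs Ringer bicarbonate buffer containing LiCl. They were incubated 60 min with or without NE, in the presence or absence of test compound. After a formic acid stop and sonication, [3H]InsPs were separated by anion-exchange chromatography and counted by scintillation.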

[5] = biological target: T2, Alpha-1A adrenergic receptor; test: Antagonist activity at human adrenergic alpha1A receptor expressed in HEK293 cells assessed as inhibition of norepinephrine-induced [3H]inositol phosphate hydrolysis by scintillation counting; format: functional, cell-based
Procedure, shortened: (§3)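 HEK293 cells stably transfected with human α1A-, α1B- or α1D-AR cDNA were prelabelled with myo-[3H]inositol, then given Krebs Ringer bicarbonate buffer with LiCl. Cells were incubated 60 min with or without NE and graded compound concentrations. The reaction was stopped with 20 mM formic acid. [3H]InsPs were isolated by anion exchange and counted by scintillation. Values (±SE) came from concentration-response inhibition curves.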

[6] = biological target: T1, Alpha-1B adrenergic receptor; test: Antagonist activity against human cloned adrenergic Alpha-1B receptor expressed in HEK293 cells assessed as inhibition of norepinephrine-induced [3H]inositol phosphate hydrolysis by scintillation counting; format: functional, cell-based; procedure, shortened: as §3
[7] = biological target: T5, Alpha-1A adrenergic receptor (Homo sapiens) (UniProt P35348); test: Antagonist activity at human adrenergic alpha1A receptor expressed in HEK293 cells assessed as [3H]inositol phosphate formation at 10 uM by scintillation counting; format: functional, cell-based; procedure, shortened: as §2
T5 sequence (whole entry): T2 sequence (P35348 whole entry)

[8] = biological target: T6, Alpha-1D adrenergic receptor (Homo sapiens) (UniProt P25100); test: Antagonist activity at human adrenergic Alpha-1D receptor expressed in HEK293 cells assessed as [3H]inositol phosphate formation at 10 uM by scintillation counting; format: functional, cell-based; procedure, shortened: as §2
T6 sequence (whole entry): T3 sequence (P25100 whole entry)

[9] = biological target: T3, Alpha-1D adrenergic receptor; test: Antagonist activity against human cloned adrenergic Alpha-1D receptor expressed in HEK293 cells assessed as inhibition of norepinephrine-induced [3H]inositol phosphate hydrolysis by scintillation counting; format: functional, cell-based; procedure, shortened: as §3
[10] = biological target: T1, Alpha-1B adrenergic receptor; test: Binding affinity to adrenergic Alpha-1B receptor
Procedure, shortened: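 Human α1B-adrenoceptor stably expressed in HEK293 cells, transfected with a pRSVICAT vector and selected with geneticin. Membranes were prepared by scraping cells, homogenizing them and centrifuging at 30,000 × g for 10 min. Values are pKi, mean ± SE of three experiments run in duplicate.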

SMILES | Ki [1] [µM] | Ki [2] [µM] | Ki [3] [µM] | other results
COc1ccc(Cl)cc1N1CCN(CCCN2C(=O)CC(c3ccccc3)CC2=O)CC1 | 0.331 | 0.191 | 0.389 | –
COc1ccccc1N1CCN(CCCN2C(=O)CC(C)(c3ccccc3)CC2=O)CC1 | 0.129 | 0.0102 | 0.0513 | –
COc1ccccc1N1CCN(CCCCN2C(=O)CC3(CCc4ccccc43)CC2=O)CC1 | 0.0724 | 0.00977 | 0.0162 | Activity [4]: inactive; Ki [5]: 0.01 µM; Ki [6]: 0.02 µM; Activity [7]: inactive; Activity [8]: inactive; Ki [9]: 0.00501 µM
CC(C)(C)c1ccc(N2CCN(CCn3c(=O)[nH]c4c([nH]c5ccccc54)c3=O)CC2)cc1 | – | – | – | pKi ([3]; hek293): 7.7
COc1ccccc1N1CCN(CCn2c(=O)[nH]c3c([nH]c4ccccc43)c2=O)CC1 | – | – | – | pKi ([2]; hek293): 9.57
COc1ccccc1N1CCN(CCCCCN2C(=O)CC(c3ccccc3)CC2=O)CC1 | 0.0977 | 0.0219 | 0.0309 | –
O=C1CC(c2ccccc2)CC(=O)N1CCN1CCN(c2ccccc2Cl)CC1 | 2.24 | 3.24 | 0.631 | –
COc1ccccc1N1CCN(CCN2C(=O)CC3(CCc4ccccc43)CC2=O)CC1 | 5.01 | 3.39 | 0.912 | –
O=C1CC(c2ccccc2)CC(=O)N1CCCCN1CCN(c2ccccc2Cl)CC1 | 0.0302 | 0.0158 | 0.0339 | –
COc1ccc(Cl)cc1N1CCN(CCCCN2C(=O)CC(C)(c3ccccc3)CC2=O)CC1 | 0.151 | 0.0955 | 0.0776 | –
COc1ccccc1N1CCN(CCCCN2C(=O)CC(c3ccc(Cl)cc3)CC2=O)CC1 | 0.245 | 0.0676 | 0.0724 | –
O=C1CC(c2ccc(Cl)cc2)CC(=O)N1CCN1CCN(c2ccccc2Cl)CC1 | 10 | 6.92 | 1.51 | –
COc1ccc(Cl)cc1N1CCN(CCCN2C(=O)CC(C)(c3ccccc3)CC2=O)CC1 | 0.195 | 0.0347 | 0.0977 | –
COc1ccccc1N1CCN(CCCN2C(=O)CC3(CCc4ccccc43)CC2=O)CC1 | 0.234 | 0.0631 | 0.0759 | –
COc1ccccc1N1CCN(CCN2C(=O)CC3(CCCC3)CC2=O)CC1 | – | – | – | Ki [10]: 0.0501 µM

The remaining compounds from weak to strong by Ki [1], led by results:

Ki [1] [µM] | Ki [2] [µM] | Ki [3] [µM] | SMILES | other results
7.41 | 3.47 | 1.32 | COc1ccccc1N1CCN(CCN2C(=O)CC(c3ccccc3)CC2=O)CC1 | –
0.209 | 0.0209 | 0.0537 | COc1ccccc1N1CCN(CCCCN2C(=O)CC(c3ccc([N+](=O)[O-])cc3)CC2=O)CC1 | –
0.135 | 0.049 | 0.0631 | O=C1CC(c2ccc(Cl)cc2)CC(=O)N1CCCN1CCN(c2ccccc2Cl)CC1 | –
0.129 | 0.0141 | 0.0676 | COc1ccccc1N1CCN(CCCN2C(=O)CC(c3ccc([N+](=O)[O-])cc3)CC2=O)CC1 | –
0.126 | 0.0282 | 0.0692 | COc1ccccc1N1CCN(CCCN2C(=O)CC(c3ccc(Cl)cc3)CC2=O)CC1 | –
0.112 | 0.0479 | 0.0437 | O=C1CC(c2ccccc2)CC(=O)N1CCCN1CCN(c2ccccc2Cl)CC1 | –
0.112 | 0.0468 | 0.0457 | COc1ccccc1N1CCN(CCCN2C(=O)CC(c3ccccc3)CC2=O)CC1 | –
0.112 | 1.7 | 0.692 | COc1ccccc1N1CCN(CCN2C(=O)CC(c3ccc(Cl)cc3)CC2=O)CC1 | –
0.107 | 0.0363 | 0.0389 | COc1ccc(Cl)cc1N1CCN(CCCCN2C(=O)CC(c3ccccc3)CC2=O)CC1 | –
0.0562 | 0.0224 | 0.0145 | COc1ccccc1N1CCN(CCCCN2C(=O)CC(C)(c3ccccc3)CC2=O)CC1 | Activity [4]: inactive; Ki [5]: 0.0316 µM; Ki [6]: 0.00794 µM; Activity [7]: inactive; Activity [8]: inactive; Ki [9]: 0.000501 µM
0.024 | 0.00182 | 0.0158 | COc1ccccc1N1CCN(CCCCN2C(=O)CC(c3ccccc3)CC2=O)CC1 | Activity [4]: inactive; Ki [5]: 0.00251 µM; Ki [6]: 0.00398 µM; Activity [7]: inactive; Activity [8]: inactive; Ki [9]: 0.002 µM
